Measurements reported in PMC5108244 (ACS Infectious Diseases, 2016).

What was measured:
[1] = tested on: T. brucei brucei TREU667 strain; assay: Late-stage T. brucei infection model in mice; type: in vivo; conditions: mice n = 5, orally 25 mg/kg qd for 10 days, monitored 90 days
How it was run: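 Female Swiss Webster mice (6–8 weeks, n = 5/group) infected ip on day 0 with 1 × 10^4 donor-mouse parasites in IMDM. From day 7, oral dosing for 10 days in DMSO/EtOH/Tween-80/saline: test compound 50 mg/kg bid, benzoxaborole control 25 mg/kg qd, vehicle bid. Diminazene control: single ip dose of 10 mg/kg on day 7. Tail blood checked microscopically at least twice weekly to day 30, then weekly to day 90. Parasitemic mice euthanized.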

[2] = tested on: T. brucei rhodesiense STIB900 strain; assay: Early-stage T. brucei infection model in mice; type: in vivo
How it was run: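 Female Swiss Webster mice (6–8 weeks, n = 4/group) infected ip on day 0 with 1 × 10^4 fresh-culture bloodstream-form parasites diluted in IMDM. Oral dosing twice daily, days 2–5 (eight doses), in 5% DMSO, 7% EtOH, 3% Tween-80 in saline; vehicle group in parallel; benzoxaborole reference as positive control. Parasitemia checked microscopically in tail blood through day 60.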

## CC1(C)OB(O)c2cc(NC(=O)c3ccc(F)cc3C(F)(F)F)ccc21 [compound 14, 4-fluoro-N-(1-hydroxy-3,3-dimethyl-2,1-benzoxaborol-6-yl)-2-(trifluoromethyl)benzamide]
[1]
  mice free of infection at the end of the experiment: all survived and were free of infection
[2]; mice n = 4, 1 mg/kg po bid for 4 days
  cures as of day 60: 0/4
[2]; mice n = 4, 5 mg/kg po bid for 4 days
  cures as of day 60: 1/4
[2]; mice n = 4, 10 mg/kg po bid for 4 days
  cures as of day 60: 4/4
